H69AR inhibit = proliferation blockers of H69AR lung cancer cells, primary screen, cell-based, human, 86K library; actives 6% (n = 85,000); viability, % at 10 µM; H69AR lung tumor viability, ATP luminescence, 72 h; active compounds read low;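 active means viability at or below 40%; inactive means viability above 40%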;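 further: multidrug resistant small cell line overexpressing MRP-1 efflux transporter; 100% = mean luminescence of untreated control wells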
bCat KO growth = primary screen for growth suppressors in beta-catenin knockout HCT116 cells (colon tumor, human) | actives 1.5% (n = 140,000) | AID 818, 2007 | HCT116 beta-catenin knockout viability, CellTiter-Glo, 60 h; active compounds read low | viability, % at 10 µM;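 active means viability at or under a set limit, the compound median less 4 SD, cut at about 6% in these data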;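 further: 0% = Hyamine 1622 control at 20 µM and 100% = untreated cell control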
HUVEC inhibit = inhibitors of HUVEC proliferation, primary screen, cell-based, 384-well. CellTiter-Glo luminescence, 72 h; active compounds read low. viability, % at 10 µM (by protocol). AID 648, 2007. actives 1.1% (n = 86,000);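 active means viability at or below 30%; inactive means viability above 30%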;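 further: 100% = median luminescence of DMSO-only cell control wells on each plate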
Lung fibro prol = antiproliferative effect on LL 47 fibroblasts – human, LL 47 cells, CellTiter-Glo luminescence, primary screen. viability, % at 10 µM. actives 1.1% (n = 85,000). AID 719, 2007. LL 47 human lung fibroblast viability, ATP luminescence; active compounds read low;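 active means viability at or below 50% in the single dose screen; inactive means viability above 50%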;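 further: compound exposure lasted 72 h before the ATP readout; 100% = median luminescence of untreated cell-only wells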
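Material: human lung fibroblast line LL 47, low passage; Evaluation: viability percentage against median untreated-cell control; Buffer or medium: 15% FBS in IMEM; Incubation: 72 h compound exposure at 37 °C after overnight plating; Dosing: 0.1% DMSO in all compound wells; Measured by: CellTiter-Glo luminescence.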
Phagocytosis inh = inhibitors of macrophage phagocytosis, primary screen, imaging, J774A.1 cells, IgG beads; inhibition, % at 5 µM; J774A.1 macrophage IgG-bead phagocytosis; actives 0.07% (n = 110,000);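 active means inhibition above the mean of the plate negative controls plus 5 SD, cut at about 13% in these data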;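 further: phagocytic index as fraction of beads internalized from green versus red external bead signal; plate controls were DMSO negative control for no effect and cytochalasin-D positive control for full effect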
HCT116 PTEN-null = growth suppression of PTEN-null HCT116, primary screen, cell-based, CellTiter-Glo. viability, % at 10 µM. HCT116 PTEN-null viability, 60 h; active compounds read low. actives 1.2% (n = 140,000);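 active means viability at or below a set limit, 4 SD under the median of all tested compounds, cut at about 3.7% in these data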;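 further: PTEN knockout HCT116 line with beta catenin targeted HCT116 as companion control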
* hit, by the source's call. This excerpt belongs to a sample that is enriched for hits.

`Brc1ccccc1OCCCn1cnc2ccccc21` gave H69AR inhibit 72.1, bCat KO growth 93.0, HUVEC inhibit 16.4*, Lung fibro prol 93.8 and Phagocytosis inh -0.4.
`O=C(NNC1=C(C(=O)C(F)(F)F)CCC1)c1ccccc1Cl` gave H69AR inhibit 51.3, bCat KO growth 21.6, HUVEC inhibit 14.8*, Lung fibro prol 68.2, Phagocytosis inh -1.1 and HCT116 PTEN-null 31.1.
Screening CCCOc1ccc2nc(NC(=O)OC)[nH]c2c1 returned H69AR inhibit 30.8*, bCat KO growth 9.6, HUVEC inhibit 33.4, Lung fibro prol 49.5* and HCT116 PTEN-null 13.6.
`O=C(OCc1cnc(Cl)s1)c1ccccc1Cl` gave bCat KO growth 104.8 and HCT116 PTEN-null 111.6.
CCOC(=O)c1cnc(SCc2nc(N)nc(Nc3ccccc3OC)n2)nc1N was read as H69AR inhibit 96.8, bCat KO growth 92.9, HUVEC inhibit 113.5, Lung fibro prol 102.5, Phagocytosis inh -0.4 and HCT116 PTEN-null 89.8.
CCOC(=O)C(C(=O)OCC)C(Nc1cccc(Br)c1)c1ccccc1 (centres undefined) was read as bCat KO growth 3.5*, Phagocytosis inh -0.7 and HCT116 PTEN-null 1.6*.
For O=[N+]([O-])c1cccc(/C=C/c2nc(C=Nc3ccc4ccccc4c3)c(O)o2)c1 the results were bCat KO growth 17.8 and HCT116 PTEN-null 2.7*.
CC(C)Cc1nc2oc3c(NCc4cccnc4)ncnc3c2c2c1CCC2 was read as bCat KO growth 86.2, Phagocytosis inh -2.6 and HCT116 PTEN-null 95.5.
O=C(CCl)Nc1cc(-c2ccccc2)nn1-c1ccccc1 was read as H69AR inhibit 1.2*, bCat KO growth 3.6*, HUVEC inhibit 14.5*, Lung fibro prol 6.8*, Phagocytosis inh 0.3 and HCT116 PTEN-null 2.5*.
For O=C(c1cnn2c(C(F)(F)F)cc(-c3ccccc3)nc12)N1CCCc2ccccc21 the results were H69AR inhibit 36.0*, bCat KO growth 93.8, HUVEC inhibit 86.8, Lung fibro prol 90.7, Phagocytosis inh 1.6 and HCT116 PTEN-null 98.0.
For CCCCc1nc2ccccc2n2cc3c(=O)n(C)c(=O)n(C)c3c12 the results were H69AR inhibit 88.0, HUVEC inhibit 103.4 and Lung fibro prol 99.0.
COc1ccc(CCNC(=O)CCC2COc3ccccc3O2)cc1OC (centres undefined) was read as H69AR inhibit 97.2, bCat KO growth 93.4, HUVEC inhibit 89.9, Lung fibro prol 97.7 and HCT116 PTEN-null 88.1.
For CC1CCN(CCCNC(=O)Cc2c(C(=O)O)n(C)c3ccccc23)CC1 the results were H69AR inhibit 93.5 and HUVEC inhibit 106.4.
`CCCn1c(SC(C(=O)Nc2cccc(OC)c2)c2ccccc2)nc2ccccc2c1=O` (centres undefined) gave bCat KO growth 57.4, Phagocytosis inh -13.9 and HCT116 PTEN-null 54.2.
For Cc1ccc(C(=O)CC2(O)C(=O)N(Cc3ccccc3)c3ccccc32)o1 (centres undefined) the results were H69AR inhibit 40.1, bCat KO growth 19.9, HUVEC inhibit 74.8, Lung fibro prol 89.2, Phagocytosis inh -0.9 and HCT116 PTEN-null 13.1.
Screening CCOc1ccc(-c2nn(-c3ccccc3)cc2/C=C2\SC(N)=NC2=O)cc1C returned bCat KO growth 1.1*, Phagocytosis inh 1.9 and HCT116 PTEN-null 0.7*.
`COc1cccc(NC(=O)N(CCCN2CCOCC2)C(C)c2cc3ccccc3o2)c1` (centres undefined) gave H69AR inhibit 32.4*, bCat KO growth 68.7, HUVEC inhibit 83.8, Lung fibro prol 90.0, Phagocytosis inh -1.8 and HCT116 PTEN-null 64.9.
`CN1CCN(CCCN2c3ccccc3Sc3ccc(Cl)cc32)CC1` gave H69AR inhibit 71.4, bCat KO growth 9.9, HUVEC inhibit 95.5, Lung fibro prol 93.8 and HCT116 PTEN-null 12.8.
For O=C(Nc1ccccn1)c1c(O)c2cccc3c2n(c1=O)CCC3 the results were H69AR inhibit 34.9*, bCat KO growth 87.5, HUVEC inhibit 112.8, Lung fibro prol 91.2, Phagocytosis inh -0.6 and HCT116 PTEN-null 78.7.
`COc1ccc(OC)c(NC(=O)CN2C(=O)NC3(CCOc4ccccc43)C2=O)c1` (centres undefined) gave bCat KO growth 94.3, Phagocytosis inh -0.1 and HCT116 PTEN-null 95.3.
For CCCNC(=O)NCCc1c(C)[nH]c2ccccc12 the results were H69AR inhibit 93.3, bCat KO growth 99.3, HUVEC inhibit 101.0, Lung fibro prol 101.2, Phagocytosis inh -0.4 and HCT116 PTEN-null 99.9.
For CCn1c(=O)cc(SCC(=O)NCc2ccc(C)o2)c2ccccc21 the results were H69AR inhibit 100.8, bCat KO growth 82.4, HUVEC inhibit 60.1, Lung fibro prol 82.6, Phagocytosis inh 0.1 and HCT116 PTEN-null 90.5.
`Cc1c(C(=O)NC(C)C)sc2ncn(CC(=O)N3CCC(C)CC3)c(=O)c12` gave H69AR inhibit 91.0, bCat KO growth 100.4, HUVEC inhibit 90.8, Lung fibro prol 106.4 and HCT116 PTEN-null 101.6.
`O=C(Nc1cccc(NC(=O)c2ccc(-c3cccc(Br)c3)o2)c1)c1ccco1` gave H69AR inhibit 25.3*, bCat KO growth 50.5, HUVEC inhibit 60.7, Lung fibro prol 103.6 and HCT116 PTEN-null 38.8.
`O=C(OCc1ccc(Cl)cc1)c1ccccc1C(=O)c1ccccc1` gave bCat KO growth 83.5, Phagocytosis inh -2.1 and HCT116 PTEN-null 82.1.
Screening COc1c(Cl)cc(Cl)cc1/C=C/C(=O)c1ccc(NC(=O)c2cccs2)cc1 returned bCat KO growth 2.6*, Phagocytosis inh -8.5 and HCT116 PTEN-null 1.8*.
Cc1ccc2oc(-c3ccc(NC(=O)CC(C)C)cc3)nc2c1 was read as H69AR inhibit 98.5, bCat KO growth 86.0, HUVEC inhibit 106.3, Lung fibro prol 93.8, Phagocytosis inh -0.2 and HCT116 PTEN-null 102.4.
CCCC(=O)Nc1ccc2oc(-c3ccncc3)nc2c1 was read as H69AR inhibit 95.9, bCat KO growth 99.4, HUVEC inhibit 110.1, Lung fibro prol 104.2, Phagocytosis inh -0.7 and HCT116 PTEN-null 96.6.
For O=C(CC1(O)C(=O)N(Cc2cccc3ccccc23)c2ccccc21)c1cccnc1 (centres undefined) the results were H69AR inhibit 19.7*, bCat KO growth 11.6, HUVEC inhibit 39.6, Lung fibro prol 53.1, Phagocytosis inh 4.2 and HCT116 PTEN-null 13.5.
Oc1ccc(-c2nc3c4c(ncn3n2)-c2ccccc2CC42CCCC2)cc1 was read as bCat KO growth 3.0*, Phagocytosis inh -7.4 and HCT116 PTEN-null 2.6*.
CCc1ccc2[nH]c3nc(SCc4nnc(-c5ccc(C)cc5)o4)nnc3c2c1 was read as H69AR inhibit 9.4*, bCat KO growth 54.9, HUVEC inhibit 35.8, Lung fibro prol 44.4* and HCT116 PTEN-null 45.6.
Screening Cc1ccc2nc(/C(C#N)=C\c3ccc(N4CCOCC4)o3)[nH]c2c1 returned H69AR inhibit 5.5*, bCat KO growth 76.1, HUVEC inhibit 76.2, Lung fibro prol 83.9 and HCT116 PTEN-null 61.7.

Bioassay records: PubChem, several laboratories
